Screening data as filed in PubChem BioAssay.
A selection: hits, their analogues and other compounds. The true share with any hit is near 1.8%.
TDP2 absorb = blocks human TDP2 phosphodiesterase activity. AID 720702. recombinant TDP2, T5PNP hydrolysis, p-nitrophenol absorbance 415 nm. hit rate 0.34% among 370,000. inhibition, % at 12.8 µM;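 active means inhibition above the mean of all tested compounds plus 3 SD, set per campaign, cut at about 25% in these data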;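 further: 0% = DMSO with enzyme and 100% = buffer with substrate but no TDP2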
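System – recombinant human TDP2 · Quantity – TDP2 enzyme at 120 nM final · Doses – single concentration, 12.8 µM nominal, with 1% DMSO · Incubation – 2 h at 37 °C · Measured by – epi absorbance of p-nitrophenol freed from T5PNP by hydrolysis · Read-out – % inhibition relative to enzyme-containing and enzyme-free wells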
GSTO1 inh = counter-screen for RBBP9 inhibitors: inhibitors of human GSTO1 | inhibition, % at 5.96 µM | P78417 | hit rate 1.1% among 300,000 | recombinant GSTO1, activity-based probe fluorescence polarization;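 active means inhibition above the campaign mean inhibition plus 3 SD, cut at about 35% in these data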;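 further: 0% = GSTO1-1 with DMSO and 100% = wells lacking GSTO1-1 enzyme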
Apaf1 inhib = blocks human Apaf-1 apoptosome activity; inhibition, % at 20 µM; hit rate 0.71% among 330,000; reconstituted apoptosome caspase-3 activity, DEVD-Rh110 fluorescence; active means inhibition of at least 40% at 20 µM;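 further: plate controls were DMSO wells for no effect and DEVD-CHO caspase inhibitor wells for full effect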
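Medium: Hepes buffer, pH 7.5 / System: biochemical Apaf-1 apoptosome reconstitution / Measured by: Rh110 fluorescence, excitation 480 nm, emission 540 nm / Times: compound with Apaf-1, dATP, procaspase-3 30 min, then 50 min reaction, room temperature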
PAD4 FP inh = inhibitors of human PAD4; recombinant PAD4, RCA probe fluorescence polarization; inhibition, % at 6.36 µM; hit rate 0.41% among 330,000; AID 485272;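 active means percent inhibition above a cutoff equal to the mean of all tested compounds plus 3 SD, cut at about 15% in these data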;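 further: 0% = PAD4 with RCA probe and DMSO and 100% = probe without PAD4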
Target sequence (Q9UM07 whole entry, looked up): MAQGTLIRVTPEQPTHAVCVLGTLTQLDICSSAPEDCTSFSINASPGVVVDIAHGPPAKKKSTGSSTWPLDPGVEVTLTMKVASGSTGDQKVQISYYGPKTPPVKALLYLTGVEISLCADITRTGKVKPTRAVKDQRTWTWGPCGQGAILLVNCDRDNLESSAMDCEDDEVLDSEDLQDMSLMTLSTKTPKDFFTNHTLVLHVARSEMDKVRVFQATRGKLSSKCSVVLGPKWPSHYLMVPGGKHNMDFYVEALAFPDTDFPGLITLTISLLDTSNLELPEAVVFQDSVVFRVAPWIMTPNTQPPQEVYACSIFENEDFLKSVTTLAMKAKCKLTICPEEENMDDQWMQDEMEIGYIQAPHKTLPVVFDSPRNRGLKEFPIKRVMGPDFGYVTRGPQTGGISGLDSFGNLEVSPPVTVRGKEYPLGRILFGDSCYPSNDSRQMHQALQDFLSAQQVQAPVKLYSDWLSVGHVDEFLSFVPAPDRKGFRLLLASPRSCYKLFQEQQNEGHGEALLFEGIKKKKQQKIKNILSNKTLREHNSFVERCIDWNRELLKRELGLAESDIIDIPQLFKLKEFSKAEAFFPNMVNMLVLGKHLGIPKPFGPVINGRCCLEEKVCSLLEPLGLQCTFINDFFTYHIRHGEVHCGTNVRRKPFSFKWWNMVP
CTSL1 counter = counter-screen for PFM18AAP inhibitors: inhibitors of F. hepatica cathepsin L1 | recombinant F. hepatica cathepsin L1, Z-Leu-Arg-MCA fluorescence | inhibition, % at 5.96 µM | hit rate 0.49% among 300,000;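 active means inhibition above the mean of all tested compounds plus 3 SD, set per screening campaign, cut at about 17% in these data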;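 further: 0% = plate median of test compound wells and 100% = 1 µM Z-Phe-Ala-diazomethylketone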
GSTO1 inh conf = confirmation of human GSTO1 inhibitors; AID 2176; inhibition, % at 5.96 µM; shares compounds with GSTO1 inh; hit rate 54% among 2,400; recombinant GSTO1, probe fluorescence polarization;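 active means inhibition above the primary screen's cutoff, its mean inhibition plus 3 SD, cut at about 35% in these data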;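 further: loss of polarization as inhibitors block binding of rhodamine sulfonate ester activity probe; 0% = GSTO1 with DMSO and 100% = wells lacking GSTO1 enzyme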
PAD4 confirm = PAD4 (human) inhibition, confirmed; shares compounds with PAD4 FP inh; recombinant PAD4, RCA probe fluorescence polarization; inhibition, % at 6.36 µM; hit rate 28% among 1,200; AID 488796;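 active means mean inhibition across replicates above the hit cutoff set by the earlier primary screen, cut at about 15% in these data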;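 further: inhibitors block active-site labeling by the probe so polarization falls; 0% = PAD4 with probe and DMSO and 100% = probe without PAD4 enzyme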
Apaf-1 inh conf = confirmation of Apaf-1 inhibitors. shares compounds with Apaf1 inhib. reconstituted apoptosome, caspase-3 DEVD-Rh110 fluorescence. inhibition, % at 20 µM. hit rate 25% among 1,800. AID 504614;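 active means mean inhibition of at least 40% at 20 µM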;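 further: plate controls were DMSO wells for no effect and DEVD-CHO caspase inhibitor control wells for full effect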
Rh110 quench = interferes with Rh110 fluorescence, flagging false Apaf-1 inhibitors; shares compounds with Apaf1 inhib; Rh110 fluorescence interference, quenched caspase reaction; activation (fluorescence interference), % at 20 µM; 1,800 tested, under 10 active; AID 504615;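 active means signal rise of 40% or more at 20 µM, treated as a fluorescence artifact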
Fluor interf inh = counter-screen for Apaf-1 inhibitors: fluorescence interference, dose response | fluorescence interference counterscreen, Apaf-1 assay format | shares compounds with Apaf1 inhib | 460 tested, under 10 active | IC50, µM | AID 588538; call rule not given here
TDP2 confirm = human TDP2 inhibition, confirmation; AID 743263; recombinant human TDP2, absorbance read-out; hit rate 22% among 1,100; inhibition, % at 12.8 µM; shares compounds with TDP2 absorb; in the data active means inhibition above about 25%;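 further: 0% = vehicle with enzyme and 100% = no enzyme buffer only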
Starred values were filed as active, the others as inactive; . = no result given; ! = not active in a repeat.

SMILES	TDP2 absorb	GSTO1 inh	Apaf1 inhib	PAD4 FP inh	CTSL1 counter	GSTO1 inh conf	PAD4 confirm	Apaf-1 inh conf	Rh110 quench	TDP2 confirm	others
Cc1cccc(C#N)c1	-5.3	.	-4.6	-5.4	.	.	.	.	.	.
COCCNC(=O)c1c(NC(=O)c2ccc(Br)o2)n(Cc2ccccc2)c2nc3ccccc3nc12	11.4	77.4*	67.3*	53.9*	-5.7	.	-9.6	24.8	-7.2	.
COc1cc2c(cc1OC)-c1c(OC)c(OC)cc3c1[C@H](C2)N(C)CC3	73.9*	47.3*	94.5*	23.0*	7.9	71.4*	8.8	96.3*	7.4	55.9*	Fluor interf inh=>100
COC(=O)C1=C(c2ccc(C(C)=O)cc2)C[C@@H]2CC[C@H]1N2C(=O)N1CCCCC1	.	.	5.2	-4.4	.	.	.	.	.	.
CCCCCC1(C(C)C)C(=O)NC(=S)NC1=O	-3.5	.	.	.	.	.	.	.	.	.
CNc1ccc2oc(C[C@H]3O[C@@]4(CC[C@H]3C)O[C@H]([C@H](C)C(=O)c3ccc[nH]3)[C@H](C)C[C@H]4C)nc2c1C(=O)O	29.4*	42.3*	5.0	56.9*	4.5	7.8	7.7	.	.	-5.5
Cc1nn(CC(C)C)c(Cl)c1C(=O)O	6.0	-7.4	-29.6	-4.3	-3.4	.	.	.	.	.
CC1(C)CC(=O)C(C2(O)C(=O)NC(=O)NC2=O)=C(O)C1	53.5*	67.6*	-2.3	3.4	2.1	60.4*	.	.	.	50.4*
CCCCNC(=O)c1c(N)n(CCCOC)c2nc3ccccc3nc12	36.3*	50.6*	89.6*	2.2	0.6	16.6	.	50.4*	0.8	1.1	Fluor interf inh=>100
COC(=O)C1=C(c2cccc(OC)c2OC)C[C@@H]2CC[C@H]1N2C(=O)NCc1ccc(F)cc1	3.2	6.9	-1.8	28.3*	3.3	.	4.5	.	.	.
O=C1NC(=O)C(Sc2ccccc2[N+](=O)[O-])C(=O)N1	50.9*	48.3*	12.0	-0.8	0.8	7.7	.	.	.	32.8*
CNc1ccc2nc3ccccc3[n+](C)c2c1	45.7*	101.5*	88.9*	108.4*	15.7	62.1*	92.2*	61.7*	8.8	32.4*	Fluor interf inh=>100
CN(C)P(=O)(N(C)C)N1CC1	-11.4	.	.	.	.	.	.	.	.	.
CC(C)CCNC(=O)c1c(N)n(Cc2ccc3c(c2)OCO3)c2nc3ccccc3nc12	45.1*	39.6*	89.6*	-3.7	-0.6	68.7*	.	34.9	14.5	-5.8
CC[C@@H](CO)NC(=O)[C@@H]1C=C2c3cccc4c3c(cn4C)C[C@H]2N(C)C1	31.1*!	47.8*!	68.6*!	22.3*!	17.4*!	11.8	1.4	17.1	-0.5	21.7
CCC(C)n1c(O)c(C=Nc2cccc(C(F)(F)F)c2)c(=O)[nH]c1=S (centres undefined)	3.5	-8.2	4.9	21.6*	2.7	.	0.0	.	.	.
Cc1ccccc1[N+](=O)[O-]	-0.8	.	-6.7	-8.4	.	.	.	.	.	.
C#C[C@]1(O)CC[C@H]2[C@@H]3CCC4=Cc5nc6nc7ccccc7n6cc5C[C@]4(C)[C@H]3CC[C@@]21C	4.7	-8.4	17.5	18.5*	-6.3	.	8.9	.	.	.
O=C1C(=O)c2ccccc2-c2ccccc21	68.0*	90.0*	98.7*	81.8*	110.0*	93.5*	75.7*	99.1*	5.1	90.0*	Fluor interf inh=>100
C=CCNC(=O)c1c(N)n(CCN2CCOCC2)c2nc3ccccc3nc12	-9.5	2.9	-17.4	-3.8	3.0	.	.	.	.	.
NC(=O)c1ccc(N=Cc2c(O)n(Cc3ccco3)c(=O)[nH]c2=O)cc1	11.3	7.6	-8.3	-2.2	2.7	.	.	.	.	.
C[C@H]1CC[C@H]2NCCN[C@H]2C1	-6.3	4.2	-26.1	3.1	-2.7	.	.	.	.	.
COCCCNC(=O)c1c(N)n(Cc2ccco2)c2nc3ccccc3nc12	0.8	4.5	26.7	-10.2	10.1	.	.	.	.	.
COC(=O)C1=C(c2cccc(OC)c2OC)C[C@@H]2CC[C@H]1N2C(=O)NCc1ccccc1	6.3	2.5	-4.4	1.5	-1.5	.	.	.	.	.
C=CCN1C[C@@H](C)N(C(c2ccc(C(=O)N(CC)CC)cc2)c2cccc(OC)c2)C[C@@H]1C (some centres undefined)	-8.8	2.2	10.0	0.7	16.4	.	.	.	.	.
SMILES	TDP2 absorb	GSTO1 inh	Apaf1 inhib	PAD4 FP inh	CTSL1 counter	GSTO1 inh conf	PAD4 confirm	Apaf-1 inh conf	Rh110 quench	TDP2 confirm	others
C#CC1(O)CCC2C3CCC4=C/C(=N/OCC(=O)NCC(=O)NC(C(=O)O)C(C)C)CC[C@]4(C)C3CC[C@@]21C (some centres undefined)	-7.8	.	1.7	.	.	.	.	.	.	.
CCN(CCO)c1ccc(N=Cc2c(O)n(C)c(=S)[nH]c2=O)cc1	24.4	47.6*	51.2*	39.9*	-2.8	.	-5.7	15.9	-6.6	.
CN1CC=C2C(C#N)=C(N)C(C#N)(C#N)C(c3ccncc3)C2C1 (centres undefined)	.	12.9	-10.7	27.5*	4.7	.	6.5	.	.	.
O=c1c2ccccc2[se]n1-c1ccccc1	8.3	-20.0	-38.5	74.8*	-3.1	.	79.7*	.	.	.
O=[N+]([O-])CCO	-13.8	.	-10.4	-3.5	.	.	.	.	.	.
CCN(CC)c1ccc(N=Cc2c(O)n(Cc3ccco3)c(=O)[nH]c2=O)cc1	19.1	28.2	0.9	16.1*	-0.2	.	8.3	.	.	.
CCOC(=O)c1c(N)n(Cc2ccc(OC)cc2)c2nc3ccccc3nc12	-4.8	.	.	.	.	.	.	.	.	.
CCOC(=O)c1c(NS(=O)(=O)c2ccccc2)n(CCCOC)c2nc3ccccc3nc12	91.2*	93.1*	96.5*	78.9*	8.2	58.9*	-5.2	76.4*	4.3	72.9*	Fluor interf inh=>100
CN1CCN(c2cccc3c2C(=O)c2ccccc2C3=O)CC1	-11.8	.	.	.	.	.	.	.	.	.
COC(=O)C1=C(c2ccc(F)cc2OCc2ccccc2)C[C@@H]2CC[C@H]1N2C(=O)NC1Cc2ccccc2C1	-13.6	.	28.2	-0.5	.	.	.	.	.	.
CC(=O)Nc1ccc(OCCF)cc1	1.1	7.2	3.1	-3.9	-5.5	.	.	.	.	.
COC(=O)c1c(N)n(Cc2ccc(OC)cc2)c2nc3ccccc3nc12	8.5	13.3	33.4	-7.1	4.7	.	.	.	.	.
COc1ccc2c3c1O[C@H]1C(=O)CC[C@H]4[C@@H](C2)N(C)CC[C@]314	-2.4	.	-1.1	-1.6	.	.	.	.	.	.
Cc1ccccc1C(=O)NCCN1CCC2(CC1)C(=O)NCN2c1ccccc1	1.8	.	.	.	.	.	.	.	.	.
Nc1c(C(=O)OCC2CCCO2)c2nc3ccccc3nc2n1Cc1cccs1 (centres undefined)	30.9*	38.9*	55.6*	-9.4	7.5	5.2	.	23.0	5.0	7.2
